Assay results published in paper PMC8247525 (Diabetes Care, 2021).
Starred links: 1 amine or outer side, 2 acyl side, 3 side chain; linkers in the order of their positions; H or OH if unused. Groups on a side chain read outwards from the residue. No end group written: not given here. *: point of attachment. γGlu = O=C(O)[C@H](CCC(=O)[*:2])N[*:1]; Palmitoyl = CCCCCCCCCCCCCCCC(=O)*

Experiments:
[1] = system: participants with overweight or obesity and type 2 diabetes; assay: Phase 2b study: glycemic control; format: in vivo, human; conditions: on metformin, LS mean (95% CI), ANCOVA, LOCF
[2] = system: participants with overweight or obesity and type 2 diabetes; assay: Phase 2b study: body weight; format: in vivo, human; conditions: for Percent change in body weight from baseline to week 14: LS mean (95% CI), ANCOVA, LOCF; for Weight loss, placebo-adjusted change from baseline: week 54
[3] = system: participants with overweight or obesity and type 2 diabetes; assay: Phase 2b study: hepatic parameters; format: in vivo, human; conditions: LS mean (95% CI); for Percent change from baseline in GGT levels: after 54 weeks, ad hoc
[4] = system: participants with overweight or obesity and type 2 diabetes; assay: Phase 2b study: safety; format: in vivo, human
[5] = system: participants with overweight or obesity and type 2 diabetes; assay: Phase 2b study: anti-drug antibodies and exposure; format: in vivo, human
How it was run: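 Dosing started at 100 µg and rose weekly by 100 µg. Anti-drug antibodies, a secondary end point, were measured in all treated participants by a high-sensitivity assay. Titers were split at 80 and related to trough drug concentrations.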

[6] = cited from earlier work; for Reduction of mean body weight: head-to-head phase 2 trial of semaglutide with liraglutide
[7] = cotadutide 100 µg s.c. once daily
[8] = cotadutide 200 µg s.c. once daily
[9] = cotadutide 300 µg s.c. once daily
[10] = liraglutide 1.8 mg s.c. once daily

## Cotadutide
[1]; [7]
  Change from baseline to week 14 in HbA1c levels: –1.11 [–1.30, –0.93]
[1]; [8]
  Change from baseline to week 14 in HbA1c levels: –1.32 [–1.44, –1.21]
[1]; [9]
  Change from baseline to week 14 in HbA1c levels: –1.26 [–1.38, –1.14]
[2]; [7]
  Percent change in body weight from baseline to week 14: –2.98 [–3.87, –2.09] %
[2]; [8]
  Percent change in body weight from baseline to week 14: –3.67 [–4.22, –3.13] %
[2]; [9]
  Percent change in body weight from baseline to week 14: –5.01 [–5.57, –4.45] %
  Weight loss, placebo-adjusted change from baseline: –4.34%
[3]; [7]
  Percent change in fatty liver index, change from baseline: –8.08 [–10.62, –5.54] %
  Percent change from baseline in GGT levels: –10.54 [–26.75, 5.68] %
[3]; [8]
  Percent change in fatty liver index, change from baseline: –6.73 [–8.29, –5.17] %
[3]; [9]
  Percent change in fatty liver index, change from baseline: –8.18 [–9.79, –6.57] %
  Percent change from baseline in GGT levels: –12.17 [–22.45, –1.90] %
[4]; all tested doses of cotadutide, all P = 0.001 to P = 0.006
  Pulse rate versus placebo: Increases in pulse rates
[4]; [9]
  Systolic blood pressure: reduction in systolic blood pressure
[4]; cotadutide treatment, ad hoc
  Rate pressure product: no notable changes in rate pressure product
[5]; cotadutide-treated participants, all doses, high-sensitivity assay
  Anti-drug antibody (ADA) incidence: 60.8%
[5]; cotadutide, trough concentrations higher at titer >80
  Impact of ADA titer above 80 on pharmacokinetics, relative to population average: approximately twofold

## Liraglutide: GLP-1 receptor monoagonist, open-label active comparator 1.8 mg (HAEGTFTSDVSSYLEGQAAK([γGlu-Palmitoyl])EFIAWLVRGRG; chains of the INN, looked up) [reference compound]
[2]; liraglutide 1.8 mg s.c. once daily, open-label
  Percent change in body weight from baseline to week 14: –3.44 [–4.20, –2.68] %
[2]; [10]
  Weight loss, placebo-adjusted change from baseline: –2.65%
[3]; [10]
  Percent change from baseline in GGT levels: –10.54 [–24.41, 3.33] %
[6]
  Reduction of mean body weight: 7.8%
[6]; phase 2 and phase 3 clinical trials
  Reduction of body weight: 6–8%

## semaglutide
[6]
  Reduction of mean body weight: 6.0–13.8%
